pIC50: −log10 of the molar value.
How the values were obtained:
[1] = Lipophilicity, log D of the compound at pH 7.4 by shake flask method; format: physicochemical; settings: buffer
Outline: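 Log D at pH 7.4 by shake flask.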

[2] = target: T1, 3-hydroxy-3-methylglutaryl-coenzyme A reductase (Rattus norvegicus, UniProt P51639); assay: Inhibition of HMG-CoA reductase in Sprague-Dawley rat liver microsomes using [14C]HMG-CoA as substrate preincubated for 0.5 hrs before substrate addition measured after 0.75 hrs by beta scintillation counting; parameters: species or system Microsome
T1 sequence (P51639 whole entry): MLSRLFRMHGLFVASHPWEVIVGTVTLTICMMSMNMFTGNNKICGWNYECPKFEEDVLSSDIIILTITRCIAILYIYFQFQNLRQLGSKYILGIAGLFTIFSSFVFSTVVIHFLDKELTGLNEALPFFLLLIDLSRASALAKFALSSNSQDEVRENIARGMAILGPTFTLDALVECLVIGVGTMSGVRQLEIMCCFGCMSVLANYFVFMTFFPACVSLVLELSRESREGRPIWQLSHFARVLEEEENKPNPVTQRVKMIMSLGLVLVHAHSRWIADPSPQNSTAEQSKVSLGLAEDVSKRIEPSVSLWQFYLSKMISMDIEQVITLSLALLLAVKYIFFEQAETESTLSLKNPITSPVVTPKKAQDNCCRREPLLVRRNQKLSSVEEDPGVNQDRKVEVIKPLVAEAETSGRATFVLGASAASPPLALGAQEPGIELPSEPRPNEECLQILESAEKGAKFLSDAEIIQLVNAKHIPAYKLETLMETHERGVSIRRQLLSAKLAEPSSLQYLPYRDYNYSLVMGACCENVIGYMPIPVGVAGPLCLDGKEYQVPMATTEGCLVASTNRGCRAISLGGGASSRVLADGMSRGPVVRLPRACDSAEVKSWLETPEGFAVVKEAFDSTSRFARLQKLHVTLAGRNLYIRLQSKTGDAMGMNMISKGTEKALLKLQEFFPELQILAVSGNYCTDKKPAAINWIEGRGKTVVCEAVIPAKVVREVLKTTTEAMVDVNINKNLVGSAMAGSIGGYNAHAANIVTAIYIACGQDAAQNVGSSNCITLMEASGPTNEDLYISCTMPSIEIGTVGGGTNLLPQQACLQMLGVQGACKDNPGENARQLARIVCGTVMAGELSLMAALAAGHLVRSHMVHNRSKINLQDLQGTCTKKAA
Outline: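 Enzyme inhibition was measured in an HMG-CoA reductase preparation from rat microsomes. IC50 is reported as mean ± SEM of n ≥ 2 independent determinations.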

[3] = tested on: L6; assay: Inhibition of cholesterol synthesis in rat L6 cells assessed as reduction of [14C]-cholesterol level using [14C]-acetic acid preincubated for 3 hrs before addition of [14C]-acetic acid by scintillation counting; format: functional, cell-based
Outline: (§1)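 Cholesterol synthesis inhibition measured in rat hepatocytes and rat myocyte cell line, giving IC50 for each. Mean ± SEM of n ≥ 2 independent determinations.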

[4] = tested on: Syrian golden hamster; assay: Inhibition of cholesterol synthesis in golden syrian hamster assessed as reduction of [14C]-cholesterol level at 10 mg/kg, po followed by 3 hrs after treated with 80 uCi, ip of [14C]-sodium acetate measured after 5 hrs by liquid scintillation counting relative to control; format: functional; settings: Mesocricetus auratus
Outline: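 Separate hamster groups dosed po at 10 mg/kg at t = 0 h. 14C sodium acetate ip at t = 3 h, blood 14C cholesterol at t = 5 h. Percent change vs untreated controls, n = 8/group.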

[5] = tested on: L6; assay: Selectivity ratio of IC50 for cholesterol synthesis in rat L6 cells to IC50 for cholesterol synthesis in rat hepatocytes
[6] = tested on: Hepatocyte; assay: Inhibition of cholesterol synthesis in rat hepatocytes assessed as reduction of [14C]-cholesterol level using [14C]-acetic acid preincubated for 4 hrs before addition of [14C]-acetic acid by liquid scintillation counting; format: functional, cell-based; outline: as §1
[7] = tested on: Syrian golden hamster; assay: Inhibition of cholesterol synthesis in golden syrian hamster assessed as reduction of [14C]-cholesterol level at 10 mg/kg, po followed by 2 hrs after treated with 80 uCi, ip of [14C]-sodium acetate measured after 4 hrs by liquid scintillation counting relative to control; format: functional; settings: Mesocricetus auratus
Outline: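 Hamsters dosed po at 10 mg/kg at t = 0 h. Intraperitoneal 14C sodium acetate at t = 2 h, blood drawn at t = 4 h for 14C cholesterol. Percent inhibition vs untreated controls, n = 8/group.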

logD [1] | pIC50 [2] | Compound | pIC50 [3] | inhibition in vivo at 10 mg/kg [4] [%] | Ratio IC50 [5] | pIC50 [6] | inhibition in vivo at 10 mg/kg [7] [%]
0.08 | 8.82 | O=C(O)C[C@H](O)C[C@H](O)CCn1c(-c2ccc(F)cc2)nc(C(=O)NCc2ccccc2F)c1C1CC1 | 4.57 | -4 |  |  | 
0.44 | 8.31 | Cc1ccccc1CNC(=O)c1nc(-c2ccc(F)cc2)n(CC[C@@H](O)C[C@@H](O)CC(=O)[O-])c1C1CC1.[Na+] | 5.31 | 0 | 48500 | 10.00 | 
0.11 | 8.92 | COc1cccc(CNC(=O)c2nc(-c3ccc(F)cc3)n(CC[C@@H](O)C[C@@H](O)CC(=O)[O-])c2C2CC2)c1.[Na+] | 6.27 | -42 | 2960 | 9.70 | -53
 | 7.03 | Cc1c(C(=O)NCc2ccccc2)nc(-c2ccc(F)cc2)n1CC[C@@H](O)C[C@@H](O)CC(=O)O |  |  |  |  | 
-1.1 | 8.14 | NC(=O)c1ccc(CNC(=O)c2nc(-c3ccc(F)cc3)n(CC[C@@H](O)C[C@@H](O)CC(=O)[O-])c2C2CC2)cc1.[Na+] | < 4.00 | 0 | > 250000 | 9.40 | 
-0.46 | 8.31 | CN(C)S(=O)(=O)c1ccc(CNC(=O)c2nc(-c3ccc(F)cc3)n(CC[C@@H](O)C[C@@H](O)CC(=O)[O-])c2C2CC2)cc1.[Na+] | < 4.00 | 0 | > 200000 | 9.30 | 
0.16 | 8.15 | COc1ccccc1CNC(=O)c1nc(-c2ccc(F)cc2)n(CC[C@@H](O)C[C@@H](O)CC(=O)[O-])c1C1CC1.[Na+] | 4.97 |  | 107000 | 10.00 | 
0.45 | 8.77 | Cc1ccc(CNC(=O)c2nc(-c3ccc(F)cc3)n(CC[C@@H](O)C[C@@H](O)CC(=O)[O-])c2C2CC2)cc1.[Na+] | 6.75 | -36 | 1780 | 10.00 | -79
0.64 |  | CC(C)c1c(C(=O)NCc2ccccc2)nc(-c2ccc(F)cc2)n1CC[C@@H](O)C[C@@H](O)CC(=O)[O-].[Na+] |  | -7 | 10100 |  | -53
 | 7.59 | CCCc1c(C(=O)NCc2ccccc2)nc(-c2ccc(F)cc2)n1CC[C@@H](O)C[C@@H](O)CC(=O)O |  |  |  |  | 
 | 6.91 | CCc1c(C(=O)NCc2ccccc2)nc(-c2ccc(F)cc2)n1CC[C@@H](O)C[C@@H](O)CC(=O)O |  |  |  |  | 
0.69 | 8.39 | Cc1ccc(CNC(=O)c2nc(-c3ccc(F)cc3)n(CC[C@@H](O)C[C@@H](O)CC(=O)[O-])c2C2CC2)cc1F.[Na+] | 6.65 |  | 2240 | 10.00 | 
0.47 | 8.14 | Cc1cccc(CNC(=O)c2nc(-c3ccc(F)cc3)n(CC[C@@H](O)C[C@@H](O)CC(=O)[O-])c2C2CC2)c1.[Na+] | 6.27 | -50 | 1770 | 9.52 | -54
0.02 | 8.92 | COc1ccc(CNC(=O)c2nc(-c3ccc(F)cc3)n(CC[C@@H](O)C[C@@H](O)CC(=O)[O-])c2C2CC2)cc1.[Na+] | 5.19 |  | 32000 | 9.70 | -60
0.03 | 8.85 | O=C([O-])C[C@H](O)C[C@H](O)CCn1c(-c2ccc(F)cc2)nc(C(=O)NCc2ccccc2)c1C1CC1.[Na+] | 6.20 |  | 3160 | 9.70 | -58
 | 8.43 | COc1ccc(CNC(=O)c2nc(-c3ccc(F)cc3)n(CC[C@@H](O)C[C@@H](O)CC(=O)[O-])c2C2CC2)cc1F.[Na+] | 6.05 | 0 | 4450 | 9.70 | -36
 | 8.92 | O=C([O-])C[C@H](O)C[C@H](O)CCn1c(-c2ccc(F)cc2)nc(C(=O)NCc2ccc(F)cc2F)c1C1CC1.[Na+] | 5.31 |  | 24350 | 9.70 | -46
 | 8.92 | O=C([O-])C[C@H](O)C[C@H](O)CCn1c(-c2ccc(F)cc2)nc(C(=O)NCc2ccc(F)c(F)c2)c1C1CC1.[Na+] | 5.56 | -8 | 5560 | 9.30 | 
0.17 | 8.47 | O=C([O-])C[C@H](O)C[C@H](O)CCn1c(-c2ccc(F)cc2)nc(C(=O)NCc2ccc(F)cc2)c1C1CC1.[Na+] | 5.79 | 0 | 2310 | 9.15 | 

Source: ChEMBL document CHEMBL1781963, “Discovery of novel hepatoselective HMG-CoA reductase inhibitors for treating hypercholesterolemia: a bench-to-bedside case study on tissue selective drug distribution” (Bioorg Med Chem Lett, 2011)
